# Reference: PubChem BioAssay
# Calls of active or inactive are those of the source.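 Rule for the calls, unless noted: active = fluorescence slope higher than the sample average by over 3 SD (cut at about -0.22 in these data, passing the limit was not always enough); inactive = the rest.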
# Key:
# [1] = inhibitors of TNFa-induced NFkB p65 translocation, primary screen, imaging, HUVEC, MLSMR starter and 10KST1 sets (AID 438;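 active = inhibition above 20% together with a positive visual image hit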;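 note: compound added about 3h40 before a 20 min TNFalpha stimulation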;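 for inhibition: signal is the nuclear over cytoplasmic p65 intensity ratio per well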); settings: HUVEC TNFa-induced p65 nuclear translocation; cell count: measured here: nuclei count (cytotoxicity indicator), at 2.08 µM; inhibition: at 2 µM, stronger effect = higher value, 0% TNFa-plus-vehicle, 100% no-TNFa wells
# [2] = endothelial E-selectin expression blockers – imaging, HUVEC, immunofluorescence, MLSMR starter and 10KST1 sets, primary screen (AID 487;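 active = visually confirmed hit in the image check and inhibition above 20%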;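 for inhibition: signal is fraction of cell area covered by stained E-selectin grains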;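 for nuclei count: 100% = median nuclei count of all wells on the same plate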); settings: HUVEC TNFalpha-induced E-selectin immunofluorescence imaging, at 2 µM; inhibition: stronger effect = higher value; nuclei count: measured here: cell number, toxicity
# [3] = Primary imaging screen for DUSP6 inhibitors that restore phospho-Erk in transfected HeLa cells, chemical complementation (AID 609;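 active = compounds giving at least 50% inhibition in the cell-based MKP-3 phosphatase rescue imaging test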;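 for inhibition: phospho-Erk level distribution per well compared with pooled transfected vehicle control wells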); settings: HeLa MKP-3 transfected, phospho-Erk imaging KS statistic, at 10 µM, cells stimulated with TPA for 15 min
# [4] = biological target: Dual specificity protein phosphatase 6 (Homo sapiens) (UniProt Q16828); assay: as above; settings: HeLa MKP-3 transfected, phospho-Erk imaging KS statistic; at 10 µM; stronger effect = higher value; cells stimulated with TPA for 15 min
# Dual specificity protein phosphatase 6 (Homo sapiens), sequence (Q16828 whole entry, looked up): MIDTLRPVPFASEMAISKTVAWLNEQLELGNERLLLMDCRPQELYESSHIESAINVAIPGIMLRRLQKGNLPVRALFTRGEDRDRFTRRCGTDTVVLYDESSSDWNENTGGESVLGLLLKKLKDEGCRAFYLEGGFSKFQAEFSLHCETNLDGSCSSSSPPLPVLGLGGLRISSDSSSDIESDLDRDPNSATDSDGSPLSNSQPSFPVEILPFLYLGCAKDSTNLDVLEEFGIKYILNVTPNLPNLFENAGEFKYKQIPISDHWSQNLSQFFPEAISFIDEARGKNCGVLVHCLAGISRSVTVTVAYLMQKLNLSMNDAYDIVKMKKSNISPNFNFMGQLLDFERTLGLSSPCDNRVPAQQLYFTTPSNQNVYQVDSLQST
# [5] = biological target: Voltage-gated potassium channel subunit beta-2 (Rattus norvegicus) (UniProt P62483); assay: inhibitors of rat Kvbeta2 reductase activity – biochemical, NADPH fluorescence, primary screen (AID 622); settings: recombinant KvBeta, 4-cyanobenzaldehyde reduction, at 10 µM, stronger effect = higher value;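 note: slope of raw intensity against log time taken from 70 to 1610 s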
# Voltage-gated potassium channel subunit beta-2 (Rattus norvegicus), sequence (P62483 whole entry, looked up): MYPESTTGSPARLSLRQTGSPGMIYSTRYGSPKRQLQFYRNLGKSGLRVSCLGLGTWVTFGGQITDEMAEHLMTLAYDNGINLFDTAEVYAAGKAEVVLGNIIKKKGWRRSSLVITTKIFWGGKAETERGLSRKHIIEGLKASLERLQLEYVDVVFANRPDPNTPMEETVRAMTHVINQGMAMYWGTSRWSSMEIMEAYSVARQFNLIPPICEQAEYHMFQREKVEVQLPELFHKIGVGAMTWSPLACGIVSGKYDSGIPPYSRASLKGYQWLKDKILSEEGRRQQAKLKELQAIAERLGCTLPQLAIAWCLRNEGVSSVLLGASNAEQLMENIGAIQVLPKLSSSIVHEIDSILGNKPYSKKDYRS
# [6] = biological target: Voltage-gated potassium channel subunit beta-2 (Rattus norvegicus) (UniProt P62483); assay: enhancers of rat Kvbeta2 NADPH turnover – biochemical, NADPH fluorescence, primary screen (AID 623;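 active = NADPH fluorescence slope more negative than the mean of all samples by about 3 SD, 99.7% confidence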;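 note: fluorescence intensity change per second fitted from 20 to 320 s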); settings: Recombinant KvBeta, NADPH fluorescence decrease slope, 10 min; at 10 µM; stronger effect = lower value
# [7] = biological target: Muscarinic acetylcholine receptor M4 (Homo sapiens) (UniProt P08173); assay: M4-linked GIRK flux change, two-sided – cell-based, HEK293 M4/GIRK, thallium flux, BTC-AM, M4 allosteric agonist project, primary screen (AID 625;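 active = fluorescence slope after compound addition differing from the mean of all tested samples at 99.7% confidence, mostly higher but some lower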;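 note: thallium influx through GIRK channels coupled to M4 in HEK293 cells with BTC-AM dye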); settings: at 10 µM, actives lie on both sides
# Muscarinic acetylcholine receptor M4 (Homo sapiens), sequence (P08173 whole entry, looked up): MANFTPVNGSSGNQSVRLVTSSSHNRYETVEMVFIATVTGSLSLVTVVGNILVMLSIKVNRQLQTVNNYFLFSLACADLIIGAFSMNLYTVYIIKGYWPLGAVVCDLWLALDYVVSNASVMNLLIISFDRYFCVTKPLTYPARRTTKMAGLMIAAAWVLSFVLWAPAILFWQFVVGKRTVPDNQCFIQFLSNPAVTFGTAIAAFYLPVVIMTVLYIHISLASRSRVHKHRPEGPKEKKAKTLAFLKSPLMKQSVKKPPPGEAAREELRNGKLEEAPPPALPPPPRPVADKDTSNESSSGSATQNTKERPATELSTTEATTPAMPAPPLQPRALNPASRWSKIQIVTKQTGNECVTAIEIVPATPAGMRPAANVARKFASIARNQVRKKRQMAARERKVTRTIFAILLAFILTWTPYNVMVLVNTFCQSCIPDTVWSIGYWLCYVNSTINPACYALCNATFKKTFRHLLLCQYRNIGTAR
# Outline: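 System: HEK293 cells with M4 receptor and GIRK channels | Incubation: Cells overnight at 37 °C, BTC-AM loading 1 h, reads 2 min total | Technique: Kinetic BTC-AM fluorescence sampled at 1 Hz, 10 s pre-addition baseline | Measure: Post-addition slope, 15–24 s, of baseline-normalized fluorescence | Control set: Carbachol positive, DMSO negative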
# [8] = inhibitors of larval lipid processing in zebrafish, primary screen, whole organism, PED6 fluorescence, gall bladder and intestine (AID 686;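 active = a full or partial loss of lipid-probe fluorescence in the fish gall bladder, intestine or both, judged by eye; inactive = no fluorescence loss, or compound toxic to the fish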;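 note: larvae 5 to 7 days old with five fish per well; signal comes from phospholipase A2 cleavage of quenched PED6 carried via bile; overnight exposure to compound and PED6 before scoring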); settings: Zebrafish larvae PED6 lipid processing, fluorescence scoring; screened at 20 µM (by protocol)
# Outline: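 Test system – live zebrafish larvae aged 5-7 days, whole organism · Buffer or medium – E3 fish medium · Reagent – quenched phospholipase substrate PED6, 100 nM final, ingested by larvae · Doses – 20 µM single dose · Incubation – overnight compound and PED6 incubation · Technique – visual fluorescence microscopy scoring of gall bladder, gut · Read-out basis – visual per-well fluorescence inhibition score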
# [9] = loss of swimming-algae plug formation – whole organism, Chlamydomonas reinhardtii, WT vs cilia-less mutant, absorbance, 96-well, primary screen (AID 463189;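 active = inhibition at or above 50% relative to wild type and mutant plate controls; inactive = inhibition below 50%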;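 note: 0% = wild type cc124 cells in DMSO and 100% = ciliumless bld1 mutant cells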); settings: Chlamydomonas reinhardtii gravitaxis, OD600 absorbance, 2 days; at 10 µM; stronger effect = higher value
# [10] = measured here: cell density z-score
# [11] = measured here: nuclear c-Myc green intensity z-score
# [12] = measured here: nuclear pErk red intensity z-score, stronger effect = higher value
Compound,cell count [1],inhibition [1],inhibition [2],nuclei count [2],"z-score [3, 10]","z-score [3, 11]","z-score [3, 12]",inhibition [4],fluorescence slope [5],NADPH fluorescence slope [6],fluorescence slope [7],outcome [8],inhibition [9]
CCN(CC)C(=O)CSc1nc2ccccc2c(=O)n1CC1CCCCC1,355,-2.2% (inactive),4% (inactive),108%,-1.94,0.923,-0.374,1.42% (inactive),-0.484 (inactive),5.7e-06 (inactive),0.00498 (inactive),inactive,7.22% (inactive)
CCCSc1nnc(NC(=O)Nc2ccccc2)s1,655,-20.6% (inactive),-53.8% (inactive),184%,0.599,-1.15,-0.322,5.35% (inactive),-0.484 (inactive),-5.4e-05 (inactive),0.00763 (inactive),inactive,-6.45% (inactive)
CCCn1c(SCC#N)nc2c(c1=O)C1(CCCC1)Cc1ccccc1-2,547,-1.4% (inactive),-10.8% (inactive),185%,-0.545,0.717,-0.241,3.97% (inactive),-0.402 (inactive),-3.9e-05 (inactive),0.00798 (inactive),inactive,-14.9% (inactive)
CCC(NC(=O)NC1=NCCS1)(C(F)(F)F)C(F)(F)F,772,2.9% (inactive),-60% (inactive),150%,0.622,-0.646,0.179,20.2% (inactive),-0.433 (inactive),-7.2e-05 (inactive),0.00527 (inactive),inactive,-2.29% (inactive)
O=C(c1ccc(-n2cnnn2)cc1)N1CCOCC1,670,-3.5% (inactive),18.9% (inactive),171%,0.439,-0.115,0.866,4.72% (inactive),-0.492 (inactive),-4.1e-05 (inactive),0.00579 (inactive),inactive,-1.94% (inactive)
CCOc1ccc2c(c1)n([O-])c1c([n+]2=O)CCCC1,345,6.9% (inactive),-31.4% (inactive),84.7%,-0.67,0.548,-1.91,23.4% (inactive),-0.4 (inactive),-0.000101 (inactive),0.0052 (inactive),inactive,32.8% (inactive)
COc1ccccc1C1/C(=C(/O)c2ccc(C)cc2)C(=O)C(=O)N1CCN1CCOCC1 (stereo unspecified),652,-11.9% (inactive),-32.2% (inactive),133%,-0.486,-0.67,0.136,-2.09% (inactive),-0.506 (inactive),-4e-05 (inactive),0.0067 (inactive),inactive,0.641% (inactive)
C=CCc1cccc(CNc2nc3ccccc3n2C(C)C)c1O,653,4.4% (inactive),17.8% (inactive),145%,-1.18,1.98,1.18,-3.95% (inactive),-0.502 (inactive),-9.2e-05 (inactive),0.00595 (inactive),inactive,2.16% (inactive)
COc1ccc(Nc2cc(C)nc(-n3nc(C)cc3C)n2)cc1,454,12% (inactive),-182% (inactive),127%,-0.499,-0.357,-1.13,-3.95% (inactive),-0.427 (inactive),-2.8e-05 (inactive),0.00507 (inactive),inactive,45% (inactive)
COC(=O)c1ccccc1NC(=O)C1COc2ccccc2O1 (stereo unspecified),655,-10% (inactive),1.5% (inactive),169%,1.14,-0.164,-1.54,-0.674% (inactive),-0.465 (inactive),-5.2e-05 (inactive),0.00637 (inactive),inactive,3.4% (inactive)
O=C(NCCC1=CCCCC1)c1ccc(=O)oc1,670,-1.4% (inactive),33.5% (inactive),163%,-0.394,-0.165,0.265,-2.29% (inactive),-0.448 (inactive),-0.000197 (inactive),0.00522 (inactive),inactive,20.7% (inactive)
O=C1c2ccccc2C(=O)N1c1ncccn1,500,-8.5% (inactive),-89% (inactive),138%,-0.519,-0.638,0.031,1.42% (inactive),-0.454 (inactive),-0.000107 (inactive),0.00418 (inactive),inactive,3.86% (inactive)
